Results published in ChEMBL document CHEMBL2086239, “Synthesis and biological evaluation of combretastatin-amidobenzothiazole conjugates as potential anticancer agents” (Eur J Med Chem, 2012).
Active and inactive are the calls of the source. No cut-off for these calls is given here.

Assays:
[1] = tested on: OVCAR-3; experiment: Growth inhibition of human OVCAR3 cells after 48 hrs by SRB assay; type: functional; conditions: OVCAR-3, 48 h
Summary of the method: (§1)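 NCI 60-cell-line screen: after preliminary screening, tested at five dose concentrations on 59 human tumour lines covering leukemia, lung, colon, CNS, melanoma, ovarian, renal, prostate and breast.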

[2] = tested on: LOX IMVI; experiment: Growth inhibition of human LOXIMVI cells after 48 hrs by SRB assay; type: functional; summary of the method: as §1
[3] = tested on: K562; experiment: Growth inhibition of human K562 cells after 48 hrs by SRB assay; type: functional; conditions: K562, 48 h; summary of the method: as §1
[4] = tested on: NCI-H522; experiment: Growth inhibition of human NCI-H522 cells after 48 hrs by SRB assay; type: functional; conditions: NCI-H522, 48 h; summary of the method: as §1
[5] = tested on: A498; experiment: Growth inhibition of human A498 cells after 48 hrs by SRB assay; type: functional; conditions: A498, 48 h; summary of the method: as §1
[6] = tested on: OVCAR-8; experiment: Growth inhibition of human OVCAR8 cells after 48 hrs by SRB assay; type: functional; conditions: OVCAR-8, 48 h; summary of the method: as §1
[7] = tested on: MCF7; experiment: Cytotoxicity against human MCF7 cells at 4 uM after 24 hrs by MTT assay; type: functional, cell-based
Summary of the method: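 MCF-7 cells grown in DMEM with 10% fetal calf serum, penicillin and streptomycin at 37 °C, 5% CO2. Seeded at 10,000 cells/well, incubated overnight, then treated 24 h at 4 µM. Medium replaced with fresh medium plus MTT dye, incubated 2 h at 37 °C. Absorbance read at 570 nm; O.D. taken as viability versus untreated control.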

[8] = tested on: Hs-578T; experiment: Growth inhibition of human Hs578T cells after 48 hrs by SRB assay; type: functional; summary of the method: as §1
[9] = tested on: HEp-2; experiment: Cytotoxicity against human Hep2 cells after 48 hrs assessed as inhibition of cell growth at 10 uM after 48 hrs by SRB assay relative to control; type: functional; conditions: HEp-2, 48 h, read-out: GI
Summary of the method: (§2)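 SRB protein assay in DMEM with 10% FBS at 37 °C, 5% CO2, 100% relative humidity. Cells seeded in 96-well plates, incubated 24 h, then exposed to drug at 10 µM for 48 h and processed per standard protocol. Absorbance read at 560 nm; growth percentage calculated for test wells relative to control wells.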

[10] = tested on: SW-620; experiment: Growth inhibition of human SW620 cells after 48 hrs by SRB assay; type: functional
Summary of the method: (§3)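 NCI 60-cell-line panel, five-dose testing after preliminary screen; sulforhodamine B protein assay in DMEM with 10% FBS, 37 °C, 5% CO2, 100% humidity. Cells seeded and incubated 24 h before compound addition, then exposed 48 h. Absorbance read at 560 nm; growth percentage relative to control wells; GI50 taken as concentration giving 50% growth inhibition.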

[11] = tested on: 786-0; experiment: Growth inhibition of human 786-0 cells after 48 hrs by SRB assay; type: functional; summary of the method: as §1
[12] = tested on: Malme-3M; experiment: Growth inhibition of human MALME-3M cells after 48 hrs by SRB assay; type: functional; summary of the method: as §1
[13] = tested on: SK-MEL-5; experiment: Growth inhibition of human SK-MEL-5 cells after 48 hrs by SRB assay; type: functional; conditions: SK-MEL-5, 48 h; summary of the method: as §3
[14] = tested on: NCI-H460; experiment: Growth inhibition of human NCI-H460 cells after 48 hrs by SRB assay; type: functional; conditions: NCI-H460, 48 h; summary of the method: as §1
[15] = tested on: SK-MEL-2; experiment: Growth inhibition of human SK-MEL-2 cells after 48 hrs by SRB assay; type: functional; conditions: SK-MEL-2, 48 h; summary of the method: as §3
[16] = tested on: NCI/ADR-RES; experiment: Growth inhibition of human NCI/ADR-RES cells after 48 hrs by SRB assay; type: functional; summary of the method: as §1
[17] = tested on: MDA-MB-231; experiment: Growth inhibition of human MDA-MB-231 cells after 48 hrs by SRB assay; type: functional; conditions: MDA-MB-231, 48 h; summary of the method: as §1
[18] = tested on: HCT-116; experiment: Growth inhibition of human HCT116 cells after 48 hrs by SRB assay; type: functional; conditions: HCT-116, 48 h; summary of the method: as §1
[19] = tested on: MOLT-4; experiment: Growth inhibition of human MOLT4 cells after 48 hrs by SRB assay; type: functional; conditions: MOLT-4, 48 h; summary of the method: as §1
[20] = tested on: MCF7; experiment: Growth inhibition of human MCF7 cells after 48 hrs by SRB assay; type: functional; conditions: MCF7, 48 h; summary of the method: as §1
[21] = tested on: HCT-15; experiment: Growth inhibition of human HCT15 cells after 48 hrs by SRB assay; type: functional; conditions: HCT-15, 48 h; summary of the method: as §1
[22] = tested on: OVCAR-5; experiment: Growth inhibition of human OVCAR5 cells after 48 hrs by SRB assay; type: functional; summary of the method: as §1
[23] = tested on: NCI-H23; experiment: Growth inhibition of human NCI-H23 cells after 48 hrs by SRB assay; type: functional; conditions: NCI-H23, 48 h; summary of the method: as §1
[24] = tested on: PC-3; experiment: Cytotoxicity against human PC3 cells after 48 hrs assessed as inhibition of cell growth at 10 uM after 48 hrs by SRB assay relative to control; type: functional; conditions: PC-3, 48 h, read-out: GI; summary of the method: as §2
[25] = tested on: A549; experiment: Cytotoxicity against human A549 cells assessed as inhibition of cell growth at 10 uM after 48 hrs by SRB assay relative to control; type: functional; conditions: for inhibition of growth at 10 µM: A549, 48 h, read-out: GI; summary of the method: as §2
[26] = tested on: SNB-75; experiment: Growth inhibition of human SNB75 cells after 48 hrs by SRB assay; type: functional; conditions: SNB-75, 48 h; summary of the method: as §3
[27] = tested on: MCF7; experiment: Cytotoxicity against human MCF7 cells after 48 hrs assessed as inhibition of cell growth at 10 uM after 48 hrs by SRB assay relative to control; type: functional; conditions: MCF7, 48 h, read-out: GI; summary of the method: as §2
[28] = Inhibition of tubulin polymerization after 30 mins to 1 hr by spectrophotometry
Summary of the method: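 This was a kit-based tubulin polymerization assay. Kit tubulin in G-PEM buffer was incubated with compounds, and polymerization was followed as optical density at 340 nm for 30 min to 1 h. Inhibition was read as a decrease in OD. Nocodazole and paclitaxel were run as reference destabilizer and stabilizer.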

Row | Structure (SMILES) | GI50 [1] | GI50 [2] | GI50 [3] | GI50 [4] | GI50 [5] | GI50 [6] | GI50 [8] | inhibition of growth at 10 µM [9] | GI50 [13] | GI50 [14] | GI50 [15] | GI50 [16] | GI50 [17] | GI50 [18] | GI50 [19] | GI50 [20] | GI50 [21] | GI50 [23] | inhibition of growth at 10 µM [24] | GI50 [26] | further results
1 | COc1ccc(/C=C\c2cc(OC)c(OC)c(OC)c2)cc1OCC(=O)Nc1nc2ccc(F)cc2s1 | 9.99 µM | 3230 nM | 3620 nM | 2920 nM | 6.25 µM | 7.15 µM | inactive | 64% | 1760 nM | 4.36 µM | 8.46 µM | 2550 nM | 9.34 µM | 4.48 µM | 3070 nM | 2300 nM | 8.19 µM | 4.26 µM | 32% | 4390 nM | Activity [7]: Active; GI50 [10]: inactive; GI50 ([11]; 786-0, 48 h): 7.12 µM; GI50 [12]: 5220 nM; GI50 [22]: inactive; inhibition of growth at 10 µM [25]: 44%; inhibition of growth at 10 µM [27]: 56%
2 | COc1ccc(/C=C\c2cc(OC)c(OC)c(OC)c2)cc1OCC(=O)Nc1nc2ccc(OC(F)(F)F)cc2s1 | 3.37 µM | 4770 nM | 3430 nM | 3160 nM | 3.61 µM | 5 µM | 4.33 µM | 78% | 3260 nM | 4.11 µM | 3.29 µM | 2700 nM | 5.16 µM | 3.92 µM | 4210 nM | 2890 nM | 3.23 µM | 4.39 µM | 34% | 1560 nM | GI50 ([10]; SW-620, 48 h): 5.65 µM; GI50 [11]: inactive; GI50 ([22]; OVCAR-5, 48 h): 3.12 µM; inhibition of growth at 10 µM [25]: 40%; inhibition of growth at 10 µM [27]: 59%
3 | COc1ccc(/C=C\c2cc(OC)c(OC)c(OC)c2)cc1O [COMBRETASTATIN A4] | 0.001 µM | 3 nM | 2 nM | 1 nM | 0.006 µM | 0.003 µM | 0.001 µM | 64% | 3 nM | 0.007 µM | 0.003 µM | 1 nM | 0.001 µM | 0.003 µM | 3 nM | 5 nM | 0.003 µM | 0.003 µM | 76% | 7 nM | GI50 ([10]; SW-620, 48 h): 0.003 µM; GI50 ([11]; 786-0, 48 h): 0.1 µM; GI50 [12]: 19 nM; GI50 ([22]; OVCAR-5, 48 h): 0.1 µM; inhibition [28]: Active; inhibition of growth at 10 µM [25]: 55%; inhibition of growth at 10 µM [27]: 71%
4 | COc1ccc(/C=C\c2cc(OC)c(OC)c(OC)c2)cc1OCC(=O)Nc1ccc2nc(C)sc2c1 | 6.32 µM | 2640 nM | 2190 nM | 2280 nM | 4.18 µM | 2.12 µM | 4.32 µM | 40% | 1970 nM | 3.36 µM | 3.15 µM | 2360 nM | 5.45 µM | 3.57 µM | 2110 nM | 740 nM | 2.8 µM | 2.53 µM | 61% | 1550 nM | GI50 ([10]; SW-620, 48 h): 4.7 µM; GI50 ([11]; 786-0, 48 h): 7.55 µM; GI50 [12]: 2840 nM; GI50 ([22]; OVCAR-5, 48 h): 6.69 µM; growth inhibition (GI) [25]: inactive; inhibition of growth at 10 µM [27]: 52%
